We go through one molecule from ChEMBL document CHEMBL4043093, “2-Oxo-3, 4-dihydropyrimido[4, 5-d]pyrimidinyl derivatives as new irreversible pan fibroblast growth factor receptor (FGFR) inhibitors” (Eur J Med Chem, 2017).

Experiment [1] deals with Activin receptor type-1 (Homo sapiens) (UniProt Q04771). Nature of the experiment: Inhibition of wild-type human ACVR1 (C188 to C509 residues) expressed in Escherichia coli BL21 assessed as residual activity at 1000 nM after 30 mins by Kinomescan method relative to control. The essentials:
(§1)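 Single-point screen at a fixed 1 µM, run within a 456-kinase DiscoveRx KINOMEscan panel. Each kinase's read-out is Percent Control, i.e. signal relative to a control without compound. Hits were scored by a Percent Control < 35 cut-off, and an S(35) selectivity score was calculated across the non-mutant kinases.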

Experiment [2] deals with Cyclin-dependent kinase 8 (Homo sapiens) (UniProt P49336). Nature of the experiment: Inhibition of wild-type human partial length CDK8 (M1 to T360 residues) expressed in Escherichia coli BL21 assessed as residual activity at 1000 nM after 30 mins by Kinomescan method relative to control.
The target in experiment [3] is Macrophage colony-stimulating factor 1 receptor (Homo sapiens) (UniProt P07333). Nature of the experiment: Inhibition of wild-type human partial length autoinhibited CSF1R (Y538 to S939 residues) expressed in HEK293 cells assessed as residual activity at 1000 nM after 30 mins by Kinomescan method relative to control. Type of experiment: cell-based.
Experiment [4] concerns Epidermal growth factor receptor (Homo sapiens), P00533 [G719C]. In words: Inhibition of human partial length EGFR G719C mutant (R669 to V1011 residues) expressed in Escherichia coli BL21 assessed as residual activity at 1000 nM after 30 mins by Kinomescan method relative to control. The essentials: (§2)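 KINOMEscan binding panel of 456 kinases, with the test compound at a single concentration of 1 µM. Read-out is Percent Control.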

The target in experiment [5] is Receptor-type tyrosine-protein kinase FLT3 (Homo sapiens) (UniProt P36888). In words: Inhibition of wild-type human partial length FLT3 (V592 to Y969 residues) expressed in Escherichia coli BL21 assessed as residual activity at 1000 nM after 30 mins by Kinomescan method relative to control.
Experiment [6] concerns the target Insulin-like growth factor 1 receptor (Homo sapiens) (UniProt P08069). In words: Inhibition of wild-type human partial length IGF1R (L972 to D1294 residues) expressed in Escherichia coli BL21 assessed as residual activity at 1000 nM after 30 mins by Kinomescan method relative to control.
Experiment [7] deals with Mast/stem cell growth factor receptor Kit (Homo sapiens) (UniProt P10721). Nature of the experiment: Inhibition of wild-type human partial length autoinhibited KIT (Y545 to D952 residues) expressed in HEK293 cells assessed as residual activity at 1000 nM after 30 mins by Kinomescan method relative to control. Type of experiment: cell-based.
In experiment [8] the target is Tyrosine-protein kinase Lyn (Homo sapiens) (UniProt P07948). Nature of the experiment: Inhibition of wild-type human partial length LYN (C219 to Q511 residues) expressed in Escherichia coli BL21 assessed as residual activity at 1000 nM after 30 mins by Kinomescan method relative to control.
Sequence of Tyrosine-protein kinase Lyn (Homo sapiens) (P07948 2-512 limits assumed): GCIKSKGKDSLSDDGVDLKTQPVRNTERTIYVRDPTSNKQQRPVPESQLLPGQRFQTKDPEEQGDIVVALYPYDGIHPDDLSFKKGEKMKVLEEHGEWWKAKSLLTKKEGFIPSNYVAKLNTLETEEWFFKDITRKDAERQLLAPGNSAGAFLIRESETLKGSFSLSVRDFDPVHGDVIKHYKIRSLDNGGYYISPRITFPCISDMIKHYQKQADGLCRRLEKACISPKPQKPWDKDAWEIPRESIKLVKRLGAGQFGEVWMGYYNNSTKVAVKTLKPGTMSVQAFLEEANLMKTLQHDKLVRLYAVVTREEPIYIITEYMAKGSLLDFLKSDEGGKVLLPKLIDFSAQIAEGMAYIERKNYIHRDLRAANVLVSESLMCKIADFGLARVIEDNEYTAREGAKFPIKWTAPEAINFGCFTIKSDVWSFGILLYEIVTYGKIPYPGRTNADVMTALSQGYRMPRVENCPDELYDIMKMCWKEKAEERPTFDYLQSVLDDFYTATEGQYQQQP
In experiment [9] the target is Mitogen-activated protein kinase kinase kinase 4 (Homo sapiens) (UniProt Q9Y6R4). In words: Inhibition of wild-type human partial length MAP3K4 (G1319 to E1608 residues) expressed in Escherichia coli BL21 assessed as residual activity at 1000 nM after 30 mins by Kinomescan method relative to control.
For experiment [10], the target named is Dual specificity mitogen-activated protein kinase kinase 7 (Homo sapiens) (UniProt O14733). In words: Inhibition of wild-type human full length MKK7 (M1 to R419 residues) expressed in HEK293 cells assessed as residual activity at 1000 nM after 30 mins by Kinomescan method relative to control. It is filed as cell-based. The essentials:
(§3)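 Single-concentration screen at 1 µM across a 456-kinase KINOMEscan panel. The read-out is Percent Control for each kinase.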

Experiment [11] deals with Mitogen-activated protein kinase kinase kinase 14 (Homo sapiens) (UniProt Q99558). In words: Inhibition of wild-type human partial length NIK (L318 to P947 residues) expressed in HEK293 cells assessed as residual activity at 1000 nM after 30 mins by Kinomescan method relative to control. Type of experiment: cell-based.
Sequence of Mitogen-activated protein kinase kinase kinase 14 (Homo sapiens) (Q99558 whole entry, looked up, the tested form may be a part): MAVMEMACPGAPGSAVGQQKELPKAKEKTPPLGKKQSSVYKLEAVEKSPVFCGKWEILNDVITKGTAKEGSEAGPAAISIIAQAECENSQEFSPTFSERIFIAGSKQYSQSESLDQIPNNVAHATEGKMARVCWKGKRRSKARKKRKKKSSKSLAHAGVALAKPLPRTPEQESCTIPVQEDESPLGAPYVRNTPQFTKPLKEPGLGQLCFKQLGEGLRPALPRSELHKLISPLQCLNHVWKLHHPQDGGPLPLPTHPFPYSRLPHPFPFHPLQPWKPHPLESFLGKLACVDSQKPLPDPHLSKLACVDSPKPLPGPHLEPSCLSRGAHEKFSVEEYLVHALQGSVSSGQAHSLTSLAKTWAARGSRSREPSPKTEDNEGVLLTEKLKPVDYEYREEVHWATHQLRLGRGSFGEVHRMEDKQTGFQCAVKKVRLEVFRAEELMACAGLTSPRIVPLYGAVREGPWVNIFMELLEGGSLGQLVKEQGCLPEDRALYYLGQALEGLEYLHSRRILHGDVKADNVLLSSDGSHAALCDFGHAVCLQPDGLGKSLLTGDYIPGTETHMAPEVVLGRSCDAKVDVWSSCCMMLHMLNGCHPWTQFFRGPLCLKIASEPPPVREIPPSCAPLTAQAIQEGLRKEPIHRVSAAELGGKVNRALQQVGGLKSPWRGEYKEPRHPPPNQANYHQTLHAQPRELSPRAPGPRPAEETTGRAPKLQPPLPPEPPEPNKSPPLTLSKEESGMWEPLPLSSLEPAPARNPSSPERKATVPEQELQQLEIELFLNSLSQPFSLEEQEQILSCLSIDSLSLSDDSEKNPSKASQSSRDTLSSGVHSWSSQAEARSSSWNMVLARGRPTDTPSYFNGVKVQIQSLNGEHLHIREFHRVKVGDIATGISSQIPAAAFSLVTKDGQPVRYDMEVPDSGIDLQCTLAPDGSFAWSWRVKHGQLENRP
In experiment [12] the target is 3-phosphoinositide-dependent protein kinase 1 (Homo sapiens) (UniProt O15530). Nature of the experiment: Inhibition of wild-type human full length PDPK1 (M1 to Q556 residues) expressed in Escherichia coli BL21 assessed as residual activity at 1000 nM after 30 mins by Kinomescan method relative to control. The gist of the method: as §3
Experiment [13] concerns Phosphatidylinositol 4,5-bisphosphate 3-kinase catalytic subunit alpha isoform (Homo sapiens), P42336 [E545A]. Nature of the experiment: Inhibition of human partial length PIK3CA E545A mutant (R108 to N1068 residues) expressed in HEK293 cells assessed as residual activity at 1000 nM after 30 mins by Kinomescan method relative to control. Type of experiment: cell-based. The essentials: as §2

The target of experiment [14] is Phosphatidylinositol 4-phosphate 5-kinase type-1 gamma (Homo sapiens) (UniProt O60331). In words: Inhibition of wild-type human partial length PIP5K1C (M1 to T668 residues) expressed in HEK293 cells assessed as residual activity at 1000 nM after 30 mins by Kinomescan method relative to control. Type of experiment: cell-based.
For experiment [15], the target named is Serine/threonine-protein kinase PLK1 (Homo sapiens) (UniProt P53350). In words: Inhibition of wild-type human partial length PLK1 (A33 to F325 residues) expressed in HEK293 cells assessed as residual activity at 1000 nM after 30 mins by Kinomescan method relative to control. It is filed as cell-based.
For experiment [16], the target named is Serine/threonine-protein kinase PLK3 (Homo sapiens) (UniProt Q9H4B4). In words: Inhibition of wild-type human partial length PLK3 (A42 to L334 residues) expressed in HEK293 cells assessed as residual activity at 1000 nM after 30 mins by Kinomescan method relative to control. Type of experiment: cell-based.
The subject of experiment [17] is Proto-oncogene tyrosine-protein kinase receptor Ret (Homo sapiens), P07949 [V804M]. In words: Inhibition of human partial length RET V804M mutant (E713 to D1014 residues) expressed in Escherichia coli BL21 assessed as residual activity at 1000 nM after 30 mins by Kinomescan method relative to control. The gist of the method:
as §1

Experiment [18] has as its target Rho-associated protein kinase 2 (Homo sapiens) (UniProt O75116). Nature of the experiment: Inhibition of wild-type human partial length ROCK2 (M1 to T431 residues) expressed in HEK293 cells assessed as residual activity at 1000 nM after 30 mins by Kinomescan method relative to control. It is filed as cell-based.
Experiment [19] has as its target Ribosomal protein S6 kinase alpha-4 (Homo sapiens) (UniProt O75676). In words: Inhibition of wild-type human partial length N-terminal RPS6KA4 kinase domain 1 expressed in Escherichia coli BL21 assessed as residual activity at 1000 nM after 30 mins by Kinomescan method relative to control.
Experiment [20] addresses Angiopoietin-1 receptor (Homo sapiens) (UniProt Q02763). Nature of the experiment: Inhibition of wild-type human partial length TIE2 (N804 to T1112 residues) expressed in Escherichia coli BL21 assessed as residual activity at 1000 nM after 30 mins by Kinomescan method relative to control.
For experiment [21], the target named is Non-receptor tyrosine-protein kinase TNK1 (Homo sapiens) (UniProt Q13470). Nature of the experiment: Inhibition of wild-type human full length TNK1 (M1 to P661 residues) expressed in Escherichia coli BL21 assessed as residual activity at 1000 nM after 30 mins by Kinomescan method relative to control.

Sequence of Proto-oncogene tyrosine-protein kinase receptor Ret (Homo sapiens), P07949 [V804M] (P07949 whole entry V804M, the tested form may be a part): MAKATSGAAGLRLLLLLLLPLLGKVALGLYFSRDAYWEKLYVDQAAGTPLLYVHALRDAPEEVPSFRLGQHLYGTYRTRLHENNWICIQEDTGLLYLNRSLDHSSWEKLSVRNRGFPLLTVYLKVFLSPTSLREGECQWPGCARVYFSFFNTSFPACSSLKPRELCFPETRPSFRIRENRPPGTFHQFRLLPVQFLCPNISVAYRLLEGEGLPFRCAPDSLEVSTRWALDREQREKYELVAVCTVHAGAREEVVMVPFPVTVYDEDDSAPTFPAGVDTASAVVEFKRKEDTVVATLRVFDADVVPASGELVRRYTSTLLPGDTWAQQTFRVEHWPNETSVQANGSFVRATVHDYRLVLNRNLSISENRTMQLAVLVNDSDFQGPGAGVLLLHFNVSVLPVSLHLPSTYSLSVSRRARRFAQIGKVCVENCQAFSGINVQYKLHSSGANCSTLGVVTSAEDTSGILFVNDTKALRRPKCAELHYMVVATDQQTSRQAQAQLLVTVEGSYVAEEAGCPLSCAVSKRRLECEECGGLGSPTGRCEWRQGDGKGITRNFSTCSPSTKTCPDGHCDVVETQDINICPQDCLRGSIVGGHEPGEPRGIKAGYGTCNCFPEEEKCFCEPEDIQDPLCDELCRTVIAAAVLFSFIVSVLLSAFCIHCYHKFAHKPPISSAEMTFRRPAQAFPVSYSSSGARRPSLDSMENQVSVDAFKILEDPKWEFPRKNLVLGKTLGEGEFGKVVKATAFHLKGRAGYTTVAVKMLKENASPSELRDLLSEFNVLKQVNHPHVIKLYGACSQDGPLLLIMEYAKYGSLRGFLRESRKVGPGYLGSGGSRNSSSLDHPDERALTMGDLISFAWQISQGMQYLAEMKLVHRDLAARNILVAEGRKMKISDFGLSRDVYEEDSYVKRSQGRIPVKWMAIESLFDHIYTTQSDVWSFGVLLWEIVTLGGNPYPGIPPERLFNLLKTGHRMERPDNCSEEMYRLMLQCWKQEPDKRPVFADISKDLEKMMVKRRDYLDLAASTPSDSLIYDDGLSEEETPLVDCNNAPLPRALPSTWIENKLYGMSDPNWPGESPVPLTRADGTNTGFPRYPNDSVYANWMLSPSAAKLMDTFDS
Sequence of Insulin-like growth factor 1 receptor (Homo sapiens) (P08069 31-736 limits assumed): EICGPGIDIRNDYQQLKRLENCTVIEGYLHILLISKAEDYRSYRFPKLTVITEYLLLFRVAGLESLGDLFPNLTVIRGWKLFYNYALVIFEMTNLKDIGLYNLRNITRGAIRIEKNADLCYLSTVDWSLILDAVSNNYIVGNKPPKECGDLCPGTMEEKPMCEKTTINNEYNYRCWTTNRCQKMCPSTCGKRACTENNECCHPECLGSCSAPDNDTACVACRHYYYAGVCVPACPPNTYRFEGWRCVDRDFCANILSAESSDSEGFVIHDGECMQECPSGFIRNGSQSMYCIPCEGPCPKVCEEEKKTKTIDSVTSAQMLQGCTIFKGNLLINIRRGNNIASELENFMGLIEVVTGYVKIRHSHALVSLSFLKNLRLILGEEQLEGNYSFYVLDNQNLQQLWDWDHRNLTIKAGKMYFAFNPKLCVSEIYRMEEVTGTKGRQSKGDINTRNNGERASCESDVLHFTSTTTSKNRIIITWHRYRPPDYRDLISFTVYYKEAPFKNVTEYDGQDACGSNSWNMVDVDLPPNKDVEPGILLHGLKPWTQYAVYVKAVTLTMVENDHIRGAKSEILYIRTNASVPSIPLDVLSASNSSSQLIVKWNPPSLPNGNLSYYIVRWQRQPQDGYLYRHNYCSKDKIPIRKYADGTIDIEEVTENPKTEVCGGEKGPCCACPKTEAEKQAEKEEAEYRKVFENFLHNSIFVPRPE
Sequence of Insulin-like growth factor 1 receptor (Homo sapiens) (P08069 741-1367 limits assumed): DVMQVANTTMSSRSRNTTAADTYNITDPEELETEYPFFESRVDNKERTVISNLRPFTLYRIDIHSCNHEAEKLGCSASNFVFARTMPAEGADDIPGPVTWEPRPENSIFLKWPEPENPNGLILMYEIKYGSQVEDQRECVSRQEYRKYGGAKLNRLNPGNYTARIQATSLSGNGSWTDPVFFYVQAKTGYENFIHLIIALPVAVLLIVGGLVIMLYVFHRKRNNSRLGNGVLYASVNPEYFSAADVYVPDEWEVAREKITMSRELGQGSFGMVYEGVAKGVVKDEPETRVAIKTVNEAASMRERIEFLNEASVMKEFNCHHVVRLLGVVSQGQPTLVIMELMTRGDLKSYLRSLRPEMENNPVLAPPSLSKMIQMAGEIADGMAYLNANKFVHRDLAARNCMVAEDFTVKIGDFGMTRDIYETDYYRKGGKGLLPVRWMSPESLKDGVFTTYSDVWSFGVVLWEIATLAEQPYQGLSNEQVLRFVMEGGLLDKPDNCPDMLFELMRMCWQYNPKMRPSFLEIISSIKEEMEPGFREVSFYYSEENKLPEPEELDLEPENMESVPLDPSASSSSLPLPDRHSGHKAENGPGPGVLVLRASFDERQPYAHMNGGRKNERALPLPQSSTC
Sequence of Ribosomal protein S6 kinase alpha-4 (Homo sapiens) (O75676 whole entry, looked up, the tested form may be a part): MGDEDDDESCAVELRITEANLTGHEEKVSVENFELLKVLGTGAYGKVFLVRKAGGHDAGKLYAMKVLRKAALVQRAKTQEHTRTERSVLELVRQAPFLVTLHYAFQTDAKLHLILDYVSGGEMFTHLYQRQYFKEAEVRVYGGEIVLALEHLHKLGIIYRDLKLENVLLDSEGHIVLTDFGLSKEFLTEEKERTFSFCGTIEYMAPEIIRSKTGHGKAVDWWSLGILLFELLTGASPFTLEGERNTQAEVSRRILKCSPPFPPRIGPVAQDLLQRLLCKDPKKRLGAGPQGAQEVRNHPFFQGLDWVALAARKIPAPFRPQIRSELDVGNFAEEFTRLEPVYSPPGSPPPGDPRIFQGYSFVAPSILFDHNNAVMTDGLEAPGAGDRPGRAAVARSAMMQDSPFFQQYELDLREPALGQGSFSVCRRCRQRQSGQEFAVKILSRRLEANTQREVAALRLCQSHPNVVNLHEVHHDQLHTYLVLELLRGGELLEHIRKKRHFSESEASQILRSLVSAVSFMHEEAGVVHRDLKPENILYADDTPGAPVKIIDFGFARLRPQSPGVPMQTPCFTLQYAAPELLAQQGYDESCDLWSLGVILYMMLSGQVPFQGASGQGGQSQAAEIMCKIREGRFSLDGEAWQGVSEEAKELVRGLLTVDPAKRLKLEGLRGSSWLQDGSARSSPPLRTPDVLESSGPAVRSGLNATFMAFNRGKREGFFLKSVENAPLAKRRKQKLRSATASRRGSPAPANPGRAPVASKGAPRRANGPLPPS

In the case of `COc1cc(OC)c(Cl)c(N2Cc3cnc(Nc4ccc(F)cc4)nc3N(C3CCN(C(=O)/C=C/CN(C)C)CC3)C2=O)c1Cl`, the Activity in [1] was found to be 100%; in [2], 85%; in experiment [3] it was 74%; in [4] it was 87%; in experiment [5] it was 96%; in [6] it was 83%. The Activity is 90% in experiment [7]; 7.6% in experiment [8]; 46% in experiment [9]; 100% in [10]; 93% in experiment [11]; 67% in [12]. Besides, the Activity stood at 90% in experiment [13]; 92% in experiment [14]; 100% in [15]; 99% in experiment [16]; 52% in [17]; 100% in [18]. Moreover, the Activity in experiment [19] worked out at 97%; in experiment [20] it was 26%; in experiment [21] it was 93%.
